In brackets after ≈: the same amount, converted by molar mass. Numbered stars: 1 amine (or outer) side, 2 acyl side, 3 side chain; on linkers, the order of the positions; unused ones are H or OH. Bridge positions count the residues as written; N and C are the ends. Square brackets hold non-standard residues; d marks the D form. Peptide text beside a SMILES is read from it. * marks the point of attachment. hTyr(3S-OH,4S-OH,3'-OSO3H) = N[C@H](C(=O)O)[C@H](O)[C@@H](O)c1ccc(O)c(OS(=O)(=O)O)c1; Orn(4R-OH,5R-OH) = O=C([C@H](C[C@@H](O)[C@@H](O)N[*:3])N[*:1])[*:2]; Pro(3S-OH,4S-Me) = C[C@H]1CN[C@H](C(=O)O)[C@H]1O; X1 = CCCCCOc1ccc(-c2cc(-c3ccc(C(=O)*)cc3)no2)cc1; Gln(3R-OH) = NC(=O)C[C@@H](O)[C@H](N)C(=O)O; Hyp = O=C(O)[C@@H]1C[C@@H](O)CN1
Columns and labels:
[1] = tested on: Candida albicans; test: Antimicrobial activity against Candida albicans 3107 by M27-A3 method in presence of 50% human serum; type: functional
In short: (§1)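 Broth microdilution per CLSI M27-A3 in RPMI 1640, done in triplicate on three separate days. Each strain was tested with and without 50% human serum. C. krusei ATCC 6258 and C. parapsilosis ATCC 22019 served as QC strains. Arithmetic means are reported, and geometric means were used for comparison.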

[2] = tested on: Candida albicans; test: Antimicrobial activity against Candida albicans 3795 by M27-A3 method in presence of 50% human serum; type: functional; in short: as §1
[3] = tested on: Candida albicans; test: Antimicrobial activity against Candida albicans 205 harboring FKS1 T1933C mutant gene and FKS1 hotspot1 S645P mutant gene by M27-A3 method; type: functional; in short: as §1
[4] = tested on: Candida albicans; test: Antimicrobial activity against Candida albicans 5415 harboring FKS1 T1933C mutant gene and FKS1 hotspot1 S645P mutant gene by M27-A3 method in presence of 50% human serum; type: functional; in short: as §1
[5] = tested on: Candida albicans; test: Antimicrobial activity against Candida albicans 89 harboring FKS1 C1934A mutant gene and FKS1 hotspot1 S645Y mutant gene by M27-A3 method; type: functional; in short: as §1
[6] = tested on: Candida albicans; test: Antimicrobial activity against Candida albicans 85 harboring FKS1 C1934T mutant gene and FKS1 hotspot1 S645F mutant gene by M27-A3 method; type: functional; in short: as §1
[7] = tested on: Candida albicans; test: Antimicrobial activity against Candida albicans 85 harboring FKS1 C1934T mutant gene and FKS1 hotspot1 S645F mutant gene by M27-A3 method in presence of 50% human serum; type: functional; in short: as §1
[8] = tested on: Candida albicans; test: Antimicrobial activity against Candida albicans 122 harboring FKS1 C1946A mutant gene and FKS1 hotspot1 P649H mutant gene by M27-A3 method in presence of 50% human serum; type: functional; in short: as §1
[9] = tested on: Candida albicans; test: Antimicrobial activity against Candida albicans 121 harboring FKS1 G4082A mutant gene and FKS1 hotspot2 R1361H mutant gene by M27-A3 method; type: functional; in short: as §1
[10] = tested on: Candida albicans; test: Antimicrobial activity against Candida albicans 121 harboring FKS1 G4082A mutant gene and FKS1 hotspot2 R1361H mutant gene by M27-A3 method in presence of 50% human serum; type: functional; in short: as §1
[11] = tested on: Candida albicans; test: Antimicrobial activity against Candida albicans 194 harboring FKS1 C1934T/G4082R mutant gene and FKS1 hotspot1 S645F mutant gene and FKS1 hotspot2 R1361R/H mutant gene by M27-A3 method in presence of 50% human serum; type: functional; in short: as §1
[12] = tested on: Candida albicans; test: Antimicrobial activity against Candida albicans 90 harboring FKS1 G4082R mutant gene and FKS1 hotspot2 R1361R/H mutant gene by M27-A3 method; type: functional; in short: as §1
[13] = tested on: Candida albicans; test: Antimicrobial activity against Candida albicans 90 harboring FKS1 G4082R mutant gene and FKS1 hotspot2 R1361R/H mutant gene by M27-A3 method in presence of 50% human serum; type: functional; in short: as §1
[14] = tested on: Candida albicans; test: Antimicrobial activity against Candida albicans A15-10 harboring FKS1 T1933C mutant gene and FKS1 hotspot1 S645P mutant gene by M27-A3 method; type: functional; in short: as §1
[15] = tested on: Candida albicans; test: Antimicrobial activity against Candida albicans A15-10 harboring FKS1 T1933C mutant gene and FKS1 hotspot1 S645P mutant by M27-A3 method in presence of 50% human serum; type: functional; in short: as §1
[16] = Inhibition of Candida albicans 1002 1,3-beta-D-glucan synthase subunit FKS1p
In short: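 Product-entrapped glucan synthase from YPD-grown cells (37°C, early stationary phase) in a filtration polymerization assay with [3H]UDPG. Echinocandin serial dilutions were added, with 1% DMSO in controls for anidulafungin. Reactions were started with enzyme, run 60 min at 25°C and stopped on ice. IC50 came from a variable-slope sigmoidal fit, in triplicate.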

[17] = Inhibition of Candida albicans 3795 1,3-beta-D-glucan synthase subunit FKS1p
In short: (§2)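 Enzyme is product-entrapped 1,3-β-D-glucan synthase, enriched from membranes of each strain grown at 37°C with shaking in YPD broth to early stationary phase. Filtration polymerization assay uses [3H]UDPG, started by adding enzyme and run 60 min at 25°C. Echinocandins are added as serial dilutions, with 1% DMSO controls for anidulafungin. IC50 is from a variable-slope sigmoidal fit; values are triplicate arithmetic means.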

[18] = Inhibition of Candida albicans 177 1,3-beta-D-glucan synthase subunit FKS1p T1922C mutant; in short: as §2
[19] = Inhibition of Candida albicans 205 1,3-beta-D-glucan synthase subunit FKS1p T1933C mutant; in short: as §2
[20] = Inhibition of Candida albicans 5415 1,3-beta-D-glucan synthase subunit FKS1p T1933C mutant; in short: as §2
[21] = Inhibition of Candida albicans 89 1,3-beta-D-glucan synthase subunit FKS1p C1934A mutant; in short: as §2
[22] = Inhibition of Candida albicans 121 1,3-beta-D-glucan synthase subunit FKS1p G4082A mutant; in short: as §2
[23] = Inhibition of Candida albicans A15-10 1,3-beta-D-glucan synthase subunit FKS1p T1933C mutant; in short: as §2
[24] = tested on: Candida albicans; test: Activity at Candida albicans 90028 1,3-beta-D-glucan synthase subunit FKS1p
In short: (§3)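 Glucan synthase from cells grown at 37°C with vigorous shaking to early stationary phase in YPD. Membrane enzyme enriched by product entrapment. Serial echinocandin dilutions; ANF controls held 1% DMSO. Reaction started by adding enzyme, run 60 min at 25°C in a filtration polymerization assay, stopped on ice. IC50 from a variable-slope sigmoidal fit; means of three repetitions on separate days.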

[25] = tested on: Candida albicans; test: Activity at Candida albicans 1002 1,3-beta-D-glucan synthase subunit FKS1p; in short: as §3
[26] = tested on: Candida albicans; test: Activity at Candida albicans 3107 1,3-beta-D-glucan synthase subunit FKS1p; in short: as §3
[27] = tested on: Candida albicans; test: Activity at Candida albicans 177 1,3-beta-D-glucan synthase subunit FKS1p T1922C mutant
In short: (§4)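 Product-entrapped 1,3-β-D-glucan synthase from cells grown in YPD at 37°C to early stationary phase. Wells held 50 mM HEPES pH 7.5, 10% glycerol, 1.5 mg/ml BSA, 25 mM KF, 1 mM EDTA, 25 μM GTP-γ-S, 1 μg enzyme and [3H]UDPG (0.015–2 mM). Reactions ran 60 min at 25°C. Vmax and Km came from Lineweaver-Burke plots, in triplicate.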

[28] = tested on: Candida albicans; test: Activity at Candida albicans 2762 1,3-beta-D-glucan synthase subunit FKS1p T1922C mutant; in short: as §4
[29] = tested on: Candida albicans; test: Activity at Candida albicans 205 1,3-beta-D-glucan synthase subunit FKS1p T1933C mutant; in short: as §4
[30] = tested on: Candida albicans; test: Activity at Candida albicans 149 1,3-beta-D-glucan synthase subunit FKS1p G1942T mutant; in short: as §4
[31] = tested on: Candida albicans; test: Activity at Candida albicans 90 1,3-beta-D-glucan synthase subunit FKS1p G4082R mutant; in short: as §4

SMILES: CCCCCOc1ccc(-c2cc(-c3ccc(C(=O)N[C@H]4C[C@@H](O)[C@@H](O)NC(=O)[C@@H]5[C@@H](O)[C@@H](C)CN5C(=O)[C@H]([C@H](O)CC(N)=O)NC(=O)[C@H]([C@H](O)[C@@H](O)c5ccc(O)c(OS(=O)(=O)O)c5)NC(=O)[C@@H]5C[C@@H](O)CN5C(=O)[C@H]([C@@H](C)O)NC4=O)cc3)no2)cc1 [MICAFUNGIN] (X1-[Orn(4R-OH,5R-OH)]T[Hyp][hTyr(3S-OH,4S-OH,3'-OSO3H)][Gln(3R-OH)][Pro(3S-OH,4S-Me)]; lactam 1-C)
- MIC [1]: 0.5 µg/mL
- MIC [2]: 0.5 µg/mL
- MIC [3]: 4 µg/mL (≈ 3.15 µM)
- MIC [4]: 8 µg/mL
- MIC [5]: 4 µg/mL (≈ 3.15 µM)
- MIC [6]: 2.67 µg/mL (≈ 2.1 µM)
- MIC [7]: 8 µg/mL
- MIC [8]: 4 µg/mL
- MIC [9]: 0.25 µg/mL (≈ 0.197 µM)
- MIC [10]: 8 µg/mL
- MIC [11]: 8 µg/mL
- MIC [12]: 0.5 µg/mL (≈ 0.394 µM)
- MIC [13]: 4 µg/mL
- MIC [14]: 4 µg/mL (≈ 3.15 µM)
- MIC [15]: 8 µg/mL
- IC50 [16]: 0.05334 µg/mL (≈ 0.042 µM)
- Ki [16]: 0.03452 µg/mL (≈ 0.0272 µM)
- IC50 [17]: 0.03889 µg/mL (≈ 0.0306 µM)
- Ki [17]: 0.05864 µg/mL (≈ 0.0462 µM)
- IC50 [18]: 1.441 µg/mL (≈ 1.13 µM)
- Ki [18]: 4.40423 µg/mL (≈ 3.47 µM)
- IC50 [19]: 1.085 µg/mL (≈ 0.854 µM)
- Ki [19]: 2.67363 µg/mL (≈ 2.1 µM)
- IC50 [20]: 1.254 µg/mL (≈ 0.987 µM)
- Ki [20]: 2.75301 µg/mL (≈ 2.17 µM)
- IC50 [21]: 2.533 µg/mL (≈ 1.99 µM)
- Ki [21]: 0.86713 µg/mL (≈ 0.683 µM)
- IC50 [22]: 0.4982 µg/mL (≈ 0.392 µM)
- Ki [22]: 0.84048 µg/mL (≈ 0.662 µM)
- IC50 [23]: 1.194 µg/mL (≈ 0.94 µM)
- Ki [23]: 2.2495 µg/mL (≈ 1.77 µM)
- Km [24]: 67 µM
- Vmax [24]: 4.71 nmol/min
- Km [25]: 122 µM
- Vmax [25]: 5.8 nmol/min
- Km [26]: 102 µM
- Vmax [26]: 6.04 nmol/min
- Km [27]: 50 µM
- Vmax [27]: 4.4 nmol/min
- Km [28]: 108 µM
- Vmax [28]: 3.57 nmol/min
- Km [29]: 116 µM
- Vmax [29]: 5.54 nmol/min
- Km [30]: 32 µM
- Vmax [30]: 1.22 nmol/min
- Km [31]: 31 µM
- Vmax [31]: 2.36 nmol/min

From ChEMBL document CHEMBL1629579, “Correlating echinocandin MIC and kinetic inhibition of fks1 mutant glucan synthases for Candida albicans: implications for interpretive breakpoints” (Antimicrob Agents Chemother, 2009)
